For data set [1], the system named is MBNL1-His6/Biot-(CUG)12 binding. The experiment in a line: AlphaScreen binding assay of MBNL1-His6 and Biot-. Particulars: 1536-well format, 4 ul final volume. In outline: (§1)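 Recombinant MBNL1-His6 (IPTG-induced, Ni-agarose purified, desalted, purity-corrected by SYPRO-stained gel) at 20 nM with 20 nM Biot-(CUG)12. Read after 60 min at room temperature, in duplicate points. IC50 from dose-response inhibition fits of three independent experiments.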
(In general: Alpha assays give light when donor and acceptor beads are brought close together.)

For data set [2] the test system is unchanged. The experiment in a line: HTRF binding assay of MBNL1-His6 and Biot-. The following applies: for IC50: read-out: IC50 (μM) HTRF, hit confirmation, 12-point 1:3 titration, 0.3 nM – 57.5 μM, 1536-well, duplicates. In outline:
as §1
For orientation: TR-FRET usually uses a lanthanide donor and a delayed reading to cut background.

Data set [3] relates to (CAG)20 RNA. As to the kind of experiment: RNA degradation assay. Format: biochemical. The following applies: 30 min, assay buffer, 37°C, varying compound concentrations (NF449 up to 800 μM). In outline: (§2)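 5′-32P-labelled RNA was gel-purified, denatured at 85°C for 1 min and slow-cooled to 37°C. At 100 pM it was incubated with varying test compound concentrations in Tris-HCl pH 8.0/NaCl/KCl/MgCl2 assay buffer for 30 min at 37°C. The reaction was stopped with 7.5 M urea/20 mM EDTA and analysed on denaturing 12% PAGE.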

For data set [4], the system named is (CUG)20 RNA. As to the kind of experiment: RNA degradation assay. It is filed as biochemical. Particulars: 30 min, assay buffer, 37°C, varying compound concentrations (NF449 up to 800 μM). In short, it runs like this:
as §2

In data set [5] the target is (CUG)109 transcript. As to the kind of experiment: Filter binding assay of MBNL1 constructs to. The following applies: read-out: KD, (CUG)109 binding affinity. In short, it runs like this:
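5′-32P-labelled RNA was denatured at 85°C for 1 min and slow-cooled to 37°C in Tris-HCl pH 8.0/NaCl/KCl/MgCl2 assay buffer. It was incubated with full-length or truncated recombinant MBNL1 for 30 min at 37°C, then captured on a nitrocellulose/Hybond N+ sandwich by slot-blot. Kd came from a one-site binding model over three independent experiments.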

Consider eight molecules from publication PMC3280409 (Analytical and Bioanalytical Chemistry, 2012).

Counter-ions that a name gives are not always drawn. d = 2'-deoxy (DNA); r = 2'-OH (RNA)

For the molecule “ssCAG-21: unlabeled mixed RNA/DNA oligo, sequence 5′-rUrArGrCrArGrCrArGrCrArGrCrArGrCrArGrCTT; positive control competitive inhibitor (UAGCAGCAGCAGCAGCAGCTT; sugars from the 5' end r19 d2, backbone not given here)”, the “IC50 of inhibition of MBNL1-(CUG)12 binding, AlphaScreen” value in data set [1] was “comparable to those obtained from the 384-well assays”. For the same molecule, the “IC50 of inhibition of MBNL1-(CUG)12 binding, HTRF” value in data set [2] (1536-well format, 4 ul final volume) is “comparable to those obtained from the 384-well assays”.

On to `CCCN1C[C@H](CSC)C[C@@H]2c3cccc4[nH]cc(c34)C[C@H]21` [Pergolide methanesulfonate], for which, in data set [2], the IC50 (commonly the point on the concentration scale where inhibition reaches its midpoint) worked out at 24.8 µM.

In the case of `Cn1ccc2cc(NC(=O)Nc3cccnc3)ccc21` [SB 200646 HCl], the IC50 in data set [2] worked out at 55.7 µM.

Turning to `Cl.Cl.Oc1ccc2c3c1O[C@H]1c4[nH]c5c(c4C[C@@]4(O)[C@@H](C2)N(CC2CC2)CC[C@]314)C[C@@]1(O)[C@H]2Cc3ccc(O)c4c3[C@@]1(CCN2CC1CC1)[C@H]5O4` [nor-Binaltorphimine dihydrochloride], the “RNA degradation of (CAG)20” value in data set [3] is recorded as “significant RNA degradation”. The “RNA degradation of (CUG)20” value in data set [4] is listed as “significant RNA degradation”. The 50% inhibitory concentration (IC50) in data set [2] came to 21.9 µM.

With `O=C(Nc1cc(C(=O)Nc2ccc(S(=O)(=O)O)cc2S(=O)(=O)O)cc(C(=O)Nc2ccc(S(=O)(=O)O)cc2S(=O)(=O)O)c1)Nc1cc(C(=O)Nc2ccc(S(=O)(=O)O)cc2S(=O)(=O)O)cc(C(=O)Nc2ccc(S(=O)(=O)O)cc2S(=O)(=O)O)c1` [NF449 octasodium salt], the IC50 in data set [2] worked out at 31 µM.

`CC(O)C(C)OC(=O)[C@@H]1C[C@@H]2c3cccc4c3c(cn4C(C)C)C[C@H]2N(C)C1` (some centres unmarked) [LY-53,857 maleate]: the IC50 in data set [2] is 38 µM.

As to `CN1C[C@H](CNC(=O)OCc2ccccc2)C[C@@H]2c3cccc4c3c(cn4C)C[C@H]21` [Metergoline], the IC50 in data set [2] is 52 µM.

B1: MBNL1-FL: full length recombinant MBNL1 protein (protein, UniProt Q9NR56 1-388, looked up)
chain: MAVSVTPIRDTKWLTLEVCREFQRGTCSRPDTECKFAHPSKSCQVENGRVIACFDSLKGRCSRENCKYLHPPPHLKTQLEINGRNNLIQQKNMAMLAQQMQLANAMMPGAPLQPVPMFSVAPSLATNASAAAFNPYLGPVSPSLVPAEILPTAPMLVTGNPGVPVPAAAAAAAQKLMRTDRLEVCREYQRGNCNRGENDCRFAHPADSTMIDTNDNTVTVCMDYIKGRCSREKCKYFHPPAHLQAKIKAAQYQVNQAAAAQAAATAAAMTQSAVKSLKRPLEATFDLGIPQAVLPPLPKRPALEKTNGATAVFNTGIFQYQQALANMQLQQHTAFLPPVPMVHGATPATVSAATTSATSVPFAATATANQIPIISAEHLTSHKYVTQM
modifications: full-length
With B1, the Kd – broadly, the equilibrium constant for the complex coming apart – in data set [5] is 6.92 ± 0.78 nM.
